Shown are actives, neighbours in structure and some others; about 29% of the full set was active somewhere.
CYP2C9 inhib: blockers of cytochrome P450 2C9 activity – biochemical, luminescence, ADME assay, primary screen; P11712; CYP2C9 Supersomes, luciferin-H conversion; inhibition, % at 5 µM; 96,000 tested, 20% active; AID 777, 2007;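 active = blocking of liver enzyme CYP2C9 beyond about 50% at 5 µM, limit read from the data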
Target sequence (P11712 whole entry, looked up): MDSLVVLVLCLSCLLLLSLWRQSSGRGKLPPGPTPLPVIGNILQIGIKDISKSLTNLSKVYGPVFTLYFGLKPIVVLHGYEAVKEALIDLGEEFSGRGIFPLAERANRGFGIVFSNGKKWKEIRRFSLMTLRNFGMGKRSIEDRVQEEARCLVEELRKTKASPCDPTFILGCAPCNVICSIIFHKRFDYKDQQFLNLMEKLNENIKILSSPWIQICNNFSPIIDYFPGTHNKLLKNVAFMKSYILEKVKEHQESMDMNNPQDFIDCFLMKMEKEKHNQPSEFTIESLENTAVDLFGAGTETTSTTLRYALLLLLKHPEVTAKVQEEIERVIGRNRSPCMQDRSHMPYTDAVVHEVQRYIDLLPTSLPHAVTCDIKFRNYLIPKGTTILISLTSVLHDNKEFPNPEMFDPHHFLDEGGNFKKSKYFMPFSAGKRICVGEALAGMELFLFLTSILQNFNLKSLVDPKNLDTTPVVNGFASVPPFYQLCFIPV
Ecoli WT expand: growth inhibitors of wild-type E. coli, primary screen, strain BW25113, expanded library, OD600; AID 710, 2007; OD600 absorbance; 98,000 tested, 0.15% active; growth inhibition, % at 100 µM;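 active = growth inhibition above about 50% at one test dose, limit read from the data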;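 also: growth measured after 20 h incubation at 37 °C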
CYP2C9 act: human CYP2C9 activators, primary screen, biochemical, luminescence. recombinant CYP2C9, luciferin-H conversion; hits give high values; factor 1 = untreated enzyme, 0 = blocked. 96,000 tested, 1.4% active. activation factor at 5 µM;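 active = activation factor of 2 or more for CYP2C9 at a 5 µM dose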
Ecoli tolC: growth inhibitors of E. coli tolC mutant, primary screen, strain BW25113 ΔtolC::kan, 384-well; 65,000 tested, 2.2% active; OD615; growth inhibition, % at 10 µM (by protocol); AID 573, 2007;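 active = growth inhibition at or above a cutoff equal to the mean over every tested compound plus 3 SD, cut at about 60% in these data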;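 also: growth measured after 20 h incubation at 37 °C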
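Assay system: tolC-deleted E. coli BW25113. Medium: kanamycin-containing LB broth (50 µg/mL). Dosing: 10 µM final, single dose. Timing: bacterial growth with compound for 20 h at 37 °C. Detection: A615 absorbance measurement. Read-out basis: growth inhibition in percent.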
CYP2C19 inhib: blockers of cytochrome P450 2C19 activity – biochemical, luminescence, ADME assay, primary screen; P33261; CYP2C19 Supersomes, luciferin-H EGE luminescence, 30 min; inhibition, % at 5 µM; 96,000 tested, 21% active; AID 778, 2007;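 active = CYP2C19 inhibition above a set limit at 5 µM in the primary screen, cut at about 50% in these data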
CYP2C19 act: human CYP2C19 activators, primary screen, biochemical, luminescence. Cytochrome P450 2C19 (Homo sapiens), P33261. recombinant CYP2C19, luciferin-H EGE luminescence; hits give high values; 0 = fully inhibited enzyme, 1 = untreated enzyme. activation factor at 5 µM. 96,000 tested, under 10 active;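 active = activation factor of at least 2 at 5 µM in the primary screen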
Numbers stand for hits; – = inactive; · = no result given.

SMILES | CYP2C9 inhib | Ecoli WT expand | CYP2C9 act | Ecoli tolC | CYP2C19 inhib | CYP2C19 act
O=C(Nc1ccncc1)C1(c2ccccc2)CCCC1 | 94.8 | – | – | – | 100.0 | –
O=C(c1cnn2c1NC(c1ccco1)CC2C(F)(F)F)N1CCN(c2cccc(Cl)c2)CC1 (stereo not given) | 75 | – | – | – | 81 | –
COc1cccc(C(=O)N2CCN(S(C)(=O)=O)CC2)c1 | – | – | – | · | – | –
Cc1ccc(S(=O)(=O)Cc2ccc(C(=O)NCc3cccs3)o2)cc1 | 72.2 | – | – | · | – | –
Cc1cccc(C)c1OCc1nnc(SCC(=O)Nc2nccs2)n1-c1ccccc1 | – | – | – | – | – | –
CCOc1ccccc1C(=O)Nc1ccc(S(=O)(=O)N2CCOCC2)cc1 | – | – | 3.3 | – | 54 | –
O=C(NCc1ccccn1)C1COc2ccccc2O1 (stereo not given) | – | – | – | – | 77 | –
Cc1nc(C(=O)Nc2ccc(F)cc2)nn1-c1ccc([N+](=O)[O-])cc1 | – | – | – | · | – | –
CC(C)C(=O)NCCc1nc2ccccc2n1CCCOc1ccc(Cl)cc1 | 77 | – | – | · | 77 | –
CCN(CCCNC(=O)C1CCN(S(=O)(=O)c2c(C)[nH]c(=O)[nH]c2=O)CC1)c1cccc(C)c1 | – | – | – | – | 54 | –
Cc1cccc2cc(CN(CCN3CCOCC3)C(=O)NCc3ccccc3)c(=O)[nH]c12 | – | – | – | – | – | –
COc1ccccc1OC(C)C(=O)Nc1nc(-c2ccc(S(=O)(=O)N3CCOCC3)cc2)cs1 (stereo not given) | 93 | – | – | · | – | –
Cc1c(C)c2cc(Cl)c(O)c(CN3CCCCC3)c2oc1=O | – | – | – | – | – | –
COc1ccc(OC)c2c(C)cc(N3CCN(C(=O)c4ccc(Cl)cc4)CC3)nc12 | 55.6 | – | – | · | – | –
CC(=O)c1cnc(Nc2nc(C)c3cccc(C)c3n2)nc1C | – | · | – | – | – | –
O=C(c1cccc2ccccc12)N1CCN(CC2CC=CCC2)CC1 (stereo not given) | – | – | 2.6 | – | – | –
COc1ccccc1CN(Cc1nc2ccccc2c(=O)[nH]1)S(=O)(=O)c1ccc(C)cc1 | 74 | – | – | · | 70 | –
Cc1n[nH]c(C)c1S(=O)(=O)N(CC(=O)NC1CCCC1)c1ccc(C(C)C)cc1 | 74.7 | – | – | – | 61.0 | –
O=C(c1ccccc1F)N1CCN(S(=O)(=O)c2ccc(S(=O)(=O)N3CCCCC3)cc2)CC1 | – | – | – | – | 80 | –
O=C(COC(=O)c1cccnc1)Nc1ccc(F)cc1 | – | – | – | – | 84 | –
C=C(C)c1cccc(C(C)(C)NC(=O)N2CCCCC2CC)c1 (stereo not given) | 89 | – | – | · | 51 | –
COc1ccc(S(=O)(=O)N2CCN(CC(=O)Nc3cc(OC)cc(OC)c3)CC2)cc1 | – | – | – | – | – | –
Cc1ccc(OCC(=O)Nc2ccc(N(C)C)cc2)cc1 | – | – | – | – | 87 | –
COc1ccc2c(c1)c(=O)c(Br)c(C)n2Cc1ccccc1 | – | – | – | – | – | –
CC(NC(=O)Cn1nc(C(=O)O)c2ccccc2c1=O)c1ccccc1 (stereo not given) | · | – | · | – | · | ·
SMILES | CYP2C9 inhib | Ecoli WT expand | CYP2C9 act | Ecoli tolC | CYP2C19 inhib | CYP2C19 act
Cc1cccc(NC(=O)N2CCCC2C(=O)NCc2cccs2)c1 (stereo not given) | – | – | – | · | – | –
COC(=O)CN(c1cccc(OC)c1)S(C)(=O)=O | – | – | – | – | – | –
Cc1ccccc1N1OC2C(=O)N(c3ccc(F)cc3)C(=O)C2C1c1ccccn1 (stereo not given) | – | – | – | – | – | –
O=C1CNC(=O)N1Cc1ccc(Br)cc1 | – | – | – | – | – | –
CCCCOC(=O)c1ccc(NC(=O)CSC2=Nc3ccccc3C3CC=NN23)cc1 (stereo not given) | 86 | – | – | · | – | –
CCC1c2ccc(C)n2CCN1C(=O)Nc1ccc(F)cc1 (stereo not given) | – | – | – | – | – | –
C=CCOc1nc2c(c(=O)n(Cc3ccc(Cl)cc3)c(=O)n2C)n1C | – | – | – | – | – | –
CC1=C(C#N)C(C(F)(F)F)(C(F)(F)F)N=C(c2ccco2)N1 | 75 | – | – | – | 82 | –
COc1cccc(OCc2nnc(SCC(=O)NCc3ccco3)n2CCc2ccccc2)c1 | 90.8 | – | – | – | 88.1 | –
CC(C)(C)n1nnnc1C(c1cccs1)N1CCCc2ccccc21 (stereo not given) | – | – | – | 82 | – | –
O=C(CCCC(=O)N1CCN(c2ccccc2F)CC1)N1CCN(c2ccccc2F)CC1 | – | – | – | – | – | –
COc1cc(NC(=O)CSc2nnc3n2C(C)(C)Cc2ccccc2-3)cc(OC)c1 | – | – | – | – | – | –
CCN1C(=O)C(O)(C2COC(C)(C)CC2=O)c2cc(Br)ccc21 (stereo not given) | – | – | – | – | – | –
C=CCn1c(N)c(C(=O)OC(C)CC)c2nc3ccccc3nc21 (stereo not given) | 83 | – | – | – | 56 | –
CC(=O)Nc1ccccc1-c1nc2ccc(C(=O)N3CCN(c4cccc(C)c4)C(C)C3)cc2[nH]c1=O (stereo not given) | 86.7 | – | – | · | 69.6 | –
C=CCn1c(CSc2nc3ccccc3s2)nnc1SCC(=O)NCc1ccccc1 | 50 | – | – | · | – | –
Cc1cc(C)c(O)c(-c2cc(C(=O)Nc3ccc(S(=O)(=O)N4CCOCC4)cc3)[nH]n2)c1 | – | – | – | 91 | – | –
CC1=C(C(=O)Nc2ccccc2)C(c2cccc([N+](=O)[O-])c2)Nc2nc3ccccc3n21 (stereo not given) | – | – | – | · | – | –
c1ccc(-c2cn3nc4c(nc3n2)CCCC4)cc1 | – | – | – | · | 81 | –
COc1ccc(CCNC(=O)c2ccc(CS(=O)(=O)c3ccc(C)cc3)o2)cc1OC | 83.2 | – | – | · | – | –
CCOc1ccccc1NS(=O)(=O)c1c(C)noc1C | 71 | – | – | – | 75 | –
CN(CC(=O)O)S(=O)(=O)c1cccs1 | – | – | – | – | – | –
NC(=S)Nc1ccc(Oc2ccc(NC(N)=S)cc2)cc1 | – | – | – | · | – | –
O=C(C1CCCN(S(=O)(=O)c2cccnc2)C1)N1CCN(c2ccccn2)CC1 (stereo not given) | 63 | – | – | – | – | –
Cn1cccc1Cc1nnc(SCC(=O)Nc2ccc(F)cc2)n1CCc1ccccc1 | – | – | – | – | – | –
COC(=O)c1ccc(S(=O)(=O)N2CCCCCC2)cc1 | – | – | – | – | – | –
C=CCn1c(=O)n2ncnc2c2c3c(sc21)CCCC3 | – | – | – | · | – | –
CCOc1ccc(NC(=O)CSC2=C(C#N)C(c3ccc4c(c3)OCO4)CC(=O)N2)cc1 (stereo not given) | – | – | – | – | – | –
Cc1cc(C)c2ccc(C(=O)O)nc2c1O | – | – | – | · | – | –
CCOC(=O)C(C)Oc1ccsc1C(=O)OC (stereo not given) | – | – | – | · | – | –

High-throughput results from PubChem.
